Results: article PMC3647260 (Journal of the American Heart Association: Cardiovascular …, 2013)
Converted amounts (≈) assume the structure as drawn. Bridge positions count the residues as written; N and C are the ends. Peptide text beside a SMILES is read from it.

Experiments:
[1] = test system: ldlr^−/− mice; type: in vivo, mouse (B6.129S7-Ldlrtm1Her/J, female); conditions: 4 weeks, Western diet, osmotic pump, vs saline
Outline: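 Female ldlr−/− mice on a Western diet received peptide by subcutaneous osmotic pump (10 mg in 100 μL water) or saline. After an overnight fast, plasma cholesterol, triglycerides and glucose were measured at 1, 4 and 8 weeks, using a separate group of animals at each time.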

[2] = test system: ldlr^−/− mice; experiment: Atherosclerotic lesions in the aortic root; type: in vivo, mouse (B6.129S7-Ldlrtm1Her/J, female); conditions: 0.4 mg/mouse i.p. 3 times daily, 4 weeks; n=5/group
Outline: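 Female ldlr−/− mice aged 6 weeks were fed a Western diet (21% milk fat, 0.15% cholesterol) and given peptide i.p. (0.4 or 0.7 mg in 200 μL saline every 8 or 12 h), with saline controls. Mice were saline-perfused and hearts OCT-frozen. Every other 10-μm aortic sinus section was taken (15 sections, 300 μm), baked overnight at 55°C and stained with Oil-red-O/hematoxylin. Lesion area, excluding the internal elastic lamina, was averaged per mouse.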

[3] = test system: NFκB RelA (p65); experiment: Immunoblot of phosphorylated NFκB RelA in liver extracts of treated mice; type: in vivo, mouse (ldlr^−/−); conditions: 8 weeks, Western diet, osmotic pump, vs saline; relative ratio to total RelA
[4] = test system: GAPDH; experiment: Pull-down assay, nonspecific control protein, Jurkat extract; type: binding, human (Jurkat T cells); conditions: biotinylated peptide, Jurkat whole-cell extract; immunoblot
[5] = test system: GAPDH; experiment: Pull-down assay, control protein, HepG2 extract; type: binding, human (HepG2 cells); conditions: biotinylated peptide, HepG2 whole-cell extract; immunoblot
Outline: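 HepG2 cells were serum-starved overnight in DMEM/1% FBS and lysed in binding buffer (10 mmol/L HEPES pH 7.9, 150 mmol/L NaCl, 0.1% NP-40, protease inhibitors). Biotinylated peptide (10 nmol) was incubated with 1.5 mg extract overnight at 4°C. After clearing at 16 000g, it was captured on Neutravidin beads for 4 h. Beads were washed, boiled in SDS buffer and immunoblotted for importins and GAPDH.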

[6] = test system: SREBP1; experiment: SREBP1 nuclear translocation in sterol-depleted HepG2 cells; type: cell-based, human (HepG2 cells)
Outline: (§1)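 HepG2 cells were sterol-depleted with hydroxypropyl-β-cyclodextrin for 15 min and rinsed. They were then incubated 2 h in DMEM/5% delipidized FBS with 10 μmol/L MG132 and 0, 10 or 30 μmol/L test compound. Nuclear and cytosolic extracts were immunoblotted for SREBPs, normalized to Lamin A/C or B (nuclear) or GAPDH/β-actin (cytosolic). Percent inhibition of nuclear translocation comes from ≥3 independent experiments.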

[7] = test system: SREBP2; experiment: SREBP2 nuclear translocation in sterol-depleted HepG2 cells; type: cell-based, human (HepG2 cells); conditions: 2 hours after HPCD
Outline: as §1

[8] = test system: SREBP1; experiment: SREBP1 protein in liver extracts of treated mice; type: in vivo, mouse (ldlr^−/−); conditions: Western diet, osmotic pump, vs saline; P<0.05; 8 weeks in Figure 6
[9] = test system: SREBP2; experiment: SREBP2 protein in liver extracts of treated mice; type: in vivo, mouse (ldlr^−/−); conditions: Western diet, osmotic pump, vs saline; P<0.05; 8 weeks in Figure 6
[10] = test system: SREBP1 and SREBP2 and their target gene transcripts; experiment: Quantitative PCR of SREBP and target gene transcripts in liver; type: in vivo, mouse (ldlr^−/−); conditions: osmotic pump, vs saline, n=5; for hmgcr (HMG-CoA reductase) mRNA in liver: P<0.005
Outline: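 Total liver RNA from Western diet-fed ldlr−/− mice, given peptide or saline by osmotic pump for 4 or 8 weeks, was reverse-transcribed. Transcripts were quantified by real-time PCR with TaqMan probes, using 18S […] as the invariant control.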

[11] = test system: NPC1L1; experiment: NPC1L1 protein in whole-cell liver extracts; type: in vivo, mouse (ldlr^−/−); conditions: 8 weeks, osmotic pump, vs saline; ratio to β actin; 4 mice/group; P<0.05
[12] = test system: HDAC3; experiment: HDAC3 in liver nuclear extracts; type: in vivo, mouse (ldlr^−/−); conditions: 8 weeks, osmotic pump, vs saline; 5 mice/group
Outline: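 Liver nuclear extracts came from Western diet-fed ldlr−/− mice after 8 weeks of subcutaneous osmotic pump dosing (10 mg in 100 μL water) or saline; phosphatase inhibitors were added. HDAC3 was immunoblotted and expressed as a ratio to β-actin. Groups were compared by Mann–Whitney test.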

[13] = test system: ChREBP; experiment: Glucose-induced nuclear translocation of ChREBP in HepG2 cells; type: cell-based, human (HepG2 cells); conditions: 30 μmol/L, 24 hours; 25 mmol/L glucose + 100 nmol/L insulin after starvation; 3 experiments; P<0.05
Outline: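 HepG2 cells (kept in DMEM/10% FBS) were starved 24 h in DMEM with 5.5 mmol/L glucose. They were refed 25 mmol/L glucose plus 100 nmol/L insulin, with or without 30 μmol/L test compound, for 24 h. Nuclear and cytosolic extracts were prepared with phosphatase inhibitors and immunoblotted for ChREBP, with lamin loading controls for nuclear fractions.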

[14] = Blood cell counts, blood chemistries and overt signs of toxicity; type: in vivo, mouse (ldlr^−/−)
Outline: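 Western diet-fed ldlr−/− mice, treated or saline controls. Complete blood counts were run by a clinical hematology laboratory, and lymphocyte subsets were measured by flow cytometry.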

[15] = Solubility; type: physicochemical; conditions: method not given
[16] = liver, spleen, pancreas, and lungs, ref not given; cited from earlier work
[17] = test system: microbial and autoimmune inflammation; conditions: ref [29]; cited from earlier work
[18] = test system: NOD mice; conditions: intense, short-term treatment, ref [20]; cited from earlier work
[19] = ldlr^−/− mice fed a Western diet

In the case of `CSCC[C@@H]1NC(=O)[C@H](CC(C)C)NC(=O)[C@H](CCCCN)NC(=O)[C@H](CCC(N)=O)NC(=O)[C@H](CCCNC(=N)N)NC(=O)[C@H](CCCCN)NC(=O)[C@H](CCCNC(=N)N)NC(=O)[C@H](CCC(N)=O)NC(=O)[C@H](C(C)C)NC(=O)[C@@H](NC(=O)[C@@H]2CCCN2C(=O)[C@H](C)NC(=O)[C@H](CC(C)C)NC(=O)[C@H](CC(C)C)NC(=O)[C@H](C)NC(=O)[C@H](CC(C)C)NC(=O)[C@H](CC(C)C)NC(=O)[C@@H](NC(=O)[C@H](C)NC(=O)[C@@H]2CCCN2C(=O)[C@H](CC(C)C)NC(=O)[C@H](CC(C)C)NC(=O)[C@H](C)NC(=O)[C@@H](NC(=O)[C@H](C)NC(=O)[C@H](C)N)C(C)C)C(C)C)CSSC[C@@H](C(=O)O)NC(=O)[C@@H]2CCCN2C1=O` [cSN50.1] (H-AAVALLPAVLLALLAPCVQRKRQKLMPC-OH; disulfide 17-28), the “plasma ALT (alanine transaminase)” value [1] is reported as “significantly reduced”, the “plasma AST (aspartate transaminase)” value [1] is reported as “significantly reduced” and the “protection from atherosclerosis, lower dose” value [2] is reported as “not protected”. The “phosphorylated NFκB RelA (p65) in cytosolic and nuclear fractions of liver cells” value [3] was “significantly reduced”, the “interaction with GAPDH” value [4] was “not with the nonspecific cytoplasmic control protein GAPDH” and the “interaction with GAPDH” value [5] was “not with the control protein, GAPDH”. For the same compound, the “precursor pSREBP1 in cytosolic fraction” value ([6]; 30 μmol/L, 2 hours after HPCD, 4 experiments) was “remained unchanged”, the “nSREBP1 in cytosolic fraction” value ([6]; 30 μmol/L, 2 hours after HPCD, 4 experiments, P<0.05) was “significantly more” and the “processing of SREBP precursors to nuclear (mature) forms, SREBP1” value ([6]; 2 hours after HPCD, cytosolic fraction) was “unaffected”. The “further reduction of nuclear nSREBP1 at 30 μmol/L” value ([6]; gradual sterol depletion, 24 hours, 30 vs 10 μmol/L) was “did not further reduce nSREBP1 in the nucleus by a significant amount”, the “completeness of SREBP nuclear transport inhibition” value ([6]; rapid and gradual sterol depletion protocols, HepG2) was “did not completely reduce nuclear transport of SREBPs” and the “concentration dependence of nSREBP1 nuclear reduction” value ([6]; rapid depletion with HPCD, 2 hours, 0, 10 or 30 μmol/L) was “concentration dependent”. The “nSREBP2 in cytosolic fraction” value ([7]; 30 μmol/L, 3 experiments) was “not significantly increased”, the “precursor pSREBP2 in cytosolic fraction” value ([7]; 30 μmol/L, 3 experiments) was “remained unchanged” and the “processing of SREBP precursors to nuclear (mature) forms, SREBP2” value ([7]; cytosolic fraction) was “unaffected”. For the same compound, the “nuclear SREBP1 protein in liver” value [8] was “reduced”, the “precursor SREBP1 protein in liver” value [8] was “reduced” and the “nuclear SREBP2 protein in liver” value [9] was “reduced”. For the same compound, the “precursor SREBP2 protein in liver” value [9] was “reduced”, the “abcg5 transcripts in liver” value ([10]; 4 and 8 weeks) was “not reduced” and the “abcg8 transcripts in liver” value ([10]; 4 and 8 weeks) was “not reduced”. The “hmgcr (HMG-CoA reductase) mRNA in liver” value ([10]; 4 weeks) was “significantly decreased expression”, the “srebf1 (SREBP1) transcripts in liver” value ([10]; 4 weeks, P<0.05) was “reduced” and the “hmgcr (HMG-CoA reductase) mRNA in liver” value ([10]; 8 weeks) was “significantly decreased expression”. For the same compound, the “acly (ATP citrate lyase) transcripts in liver” value ([10]; 8 weeks, P<0.05) was “significantly reduced”, the “fasn1 (fatty acid synthase-1) transcripts in liver” value ([10]; 8 weeks, P<0.05) was “significantly reduced” and the “srebf1 (SREBP1) transcripts in liver” value ([10]; 8 weeks, P<0.05) was “reduced”. For the same compound, the “srebf2 (SREBP2) transcripts in liver” value ([10]; 8 weeks, P<0.05) was “reduced”, the “NPC1L1 protein in liver” value [11] was “significant NTM‐induced reduction” and the “HDAC3 nuclear content in liver” value [12] was “not significantly changed”. For the same compound, the “attenuation of nuclear accumulation of ChREBP” value [13] was “≈ 50%”, the “blood cell populations and blood chemistries” value ([14]; 8 weeks of treatment, other than changes shown, vs control animals) was “did not reveal any significant changes” and the blood chemistries [14, 19] was “normal blood chemistries”. For the same compound, the “red blood cells, white blood cells, major lymphocyte subsets, blood platelets” value [14, 19] was “no changes”, the other side effects ([14]; subcutaneous osmotic pumps, 8 weeks) was “no other side effects were observed” and the solubility [15] was 100 mg/mL (≈ 33.5 mM). The “delivery to blood cells and organs” value [16] was “easily delivered”, the “biomarkers (liver transaminases) in other models of liver inflammation” value [17] was “significantly reduced” and the “suppression of diabetes, duration” value [18] was 1 year.
